What is called IC50 is the point on the concentration scale where inhibition reaches its midpoint.

Molecules are shown by their SMILES. Some results are limits rather than exact numbers.

One assay deals with SW480. The experiment in a line: Cytotoxicity against human SW480 cells by MTT assay. The class given is functional, cell-based. (In general: Formazan colour is commonly taken as a measure of viable cells.)
Another assay has as its system SMMC-7721. The experiment in a line: Cytotoxicity against human SMMC7721 cells by MTT assay. It counts as functional, cell-based.
The next assay has as its system MCF7. Nature of the assay: Cytotoxicity against human MCF7 cells by MTT assay. It counts as functional, cell-based.
The subject of a further assay is HL-60. Nature of the assay: Cytotoxicity against human HL60 cells by MTT assay. The class given is functional, cell-based.
Assay [1] can be described thus: Cytotoxicity against human BEAS2B cells by MTT assay. The class given is cell-based, BEAS-2B.
For a further assay, the system named is RAW264.7. The experiment in a line: Inhibition of nitric oxide production in LPS-activated mouse RAW264.7 cells. It counts as functional, cell-based. The procedure, abridged:
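LPS-activated RAW264.7 macrophages; compounds dissolved in DMSO and diluted in medium to a range of concentrations, top concentration 25 μM; NO production read as absorbance at 570 nm on a plate reader.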

The test system of a further assay is A549. Nature of the assay: Cytotoxicity against human A549 cells by MTT assay. It counts as functional, cell-based.
[2] abbreviates: Homo sapiens, SW480, read-out: IC50.
Setting [3] is: Homo sapiens, SMMC-7721, read-out: IC50.
Where [4] appears, read: Homo sapiens, MCF7, read-out: IC50.
Where [5] appears, read: Homo sapiens, HL-60, read-out: IC50.
Setting [6] is: Homo sapiens, BEAS-2B, read-out: IC50.
The mark [7] stands for this setting: Mus musculus, RAW264.7, read-out: IC50.
The mark [8] stands for this setting: Homo sapiens, A549, read-out: IC50.

Take `COc1ccc2c(c1)N(OC)C(=O)[C@@]21C[C@@H]2NC=C(C=O)[C@@H]3C[C@H]1OC[C@H]23`: the IC50 in the assay on SW480 (setting [2]) was over 10 µM; with SMMC-7721 (setting [3]) it was 7.3 µM; in the assay with MCF7 (setting [4]), over 10 µM; in the assay on HL-60 (setting [5]), 8.5 µM; in assay [1] (setting [6]), over 10 µM; in the assay on RAW264.7 (setting [7]) it was over 25 µM. Further, the IC50 with A549 (setting [8]) amounted to 9.3 µM.
In the case of `CC[C@@]1(O)CN[C@H]2C[C@@]3(C(=O)N(OC)c4ccccc43)[C@@H]3OC[C@H]2[C@H]1[C@@H]3O`, in the assay with RAW264.7 (setting [7]), the half-maximal inhibitory concentration (IC50) was over 25 µM.
Same read-out and setting: the value for `COc1ccc2c(c1)N(OC)C(=O)[C@@]21C[C@@H]2NC[C@](O)(C(C)O)[C@@H]3C[C@H]1OC[C@H]23` (some centres not stated) was over 25 µM.
In the case of `[O-][n+]1c2c3cc4c(cn3ccc-2c2ccccc21)CCCC4`, the IC50 entry (in the assay on SW480 (sw480); in the assay with SMMC-7721 (smmc-7721); in the assay on MCF7 (mcf7); in the assay on HL-60 (hl-60); in assay [1] (beas-2b); in the assay with RAW264.7 (raw264.7)) was “ND(Insoluble)” in each case. Also, in the assay on A549 (a549), the half-inhibitory concentration (IC50) result was “ND(Insoluble)”.
As for `CCOC(=O)CCc1cc2c3[n-]c4ccccc4c3cc[n+]2cc1C(=O)O`, the IC50 in the assay with RAW264.7 (setting [7]) is over 25 µM.
Still for that read-out and setting: as for `C=C[C@]12[C@@H]3C[C@@H]4OC[C@@H]3[C@@H](C[C@]13C4=Nc1ccccc13)N(C)[C@H]2O`, the figure is over 25 µM.
`C=C[C@@]12C=N[C@H]3C[C@]14C(=Nc1ccccc14)[C@H]1C[C@@H]2[C@@H]3CO1`: the IC50 with SW480 (setting [2]) was 7.3 µM; in the assay with SMMC-7721 (setting [3]) it was 5.3 µM; with MCF7 (setting [4]), 9.3 µM; in the assay on HL-60 (setting [5]), 4.6 µM; in assay [1] (setting [6]), 8.6 µM; in the assay on RAW264.7 (setting [7]) it was over 25 µM. Further, in the assay with A549 (setting [8]), the IC50 was 4.9 µM.
As for `C=C[C@]12[C@@H]3C[C@@H]4OC[C@@H]3[C@@H](C[C@]13C4=Nc1ccccc13)N(C)[C@@H]2O`, the 50% inhibitory concentration (IC50) in the assay with RAW264.7 (setting [7]) was over 25 µM.
Still for that read-out and setting: as for `C[C@H](O)[C@@]12C[N+](C)([O-])[C@@H]3C[C@]14C(=Nc1ccccc14)[C@H]1C[C@@H]2[C@@H]3CO1` (some centres not stated), the figure is over 25 µM.

Source of the values: ChEMBL document CHEMBL3588808, “Koumine, Humantenine, and Yohimbane Alkaloids from Gelsemium elegans” (J Nat Prod, 2015).
